Here are results for three compounds from ChEMBL document CHEMBL4371006, “Discovery of N-[4-(Quinolin-4-yloxy)phenyl]benzenesulfonamides as Novel AXL Kinase Inhibitors” (J Med Chem, 2018).

Data set [1] is described as follows: Apparent permeability from basolateral to apical side in human Caco2 cells at 10 uM after 2 hrs by LC-MS/MS analysis. The note with it: Caco-2. Format: ADME, cell-based. An outline of the steps: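 Caco-2 cells differentiated three weeks in 96-well format, monolayer integrity checked by Lucifer yellow transport. Compound at 10 µM for 2 h; apical buffer HBSS/10 mM HEPES/glucose pH 6.5 with 100 µM Lucifer yellow, basolateral buffer pH 7.4. Papp = (dQ/dt)/C0A; efflux ratio Papp(B→A)/Papp(A→B).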

A short description of data set [2]: Intrinsic clearance in mouse liver microsomes at 5 uM after 60 mins in presence of NADPH by LC-MS/MS analysis. Format: ADME, Microsome. The note with it: read-out: CLH. An outline of the steps:
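Compound at 5 µM with 1 mg/mL human or mouse liver microsomes plus an NADPH-regenerating system, in 100 mM potassium phosphate at 37°C. Reactions were stopped with acetonitrile at sampling times. Percent remaining versus time 0 was measured by HPLC, in duplicate.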

Data set [3] in a line: Clearance in mouse at 1 to 2 mg/kg, iv by LC/MS/MS analysis. It counts as ADME, organism-based. The note with it: in vivo.
The nature of data set [4]: Apparent half-life of the terminal disposition phase in mouse at 3 mg/kg, iv by LC/MS/MS analysis. The note with it: in vivo, read-out: t1/2 lambda z (converted).
Data set [5] deals with T1, Tyrosine-protein kinase receptor UFO (Homo sapiens, UniProt P30530).
T1 sequence (P30530 whole entry): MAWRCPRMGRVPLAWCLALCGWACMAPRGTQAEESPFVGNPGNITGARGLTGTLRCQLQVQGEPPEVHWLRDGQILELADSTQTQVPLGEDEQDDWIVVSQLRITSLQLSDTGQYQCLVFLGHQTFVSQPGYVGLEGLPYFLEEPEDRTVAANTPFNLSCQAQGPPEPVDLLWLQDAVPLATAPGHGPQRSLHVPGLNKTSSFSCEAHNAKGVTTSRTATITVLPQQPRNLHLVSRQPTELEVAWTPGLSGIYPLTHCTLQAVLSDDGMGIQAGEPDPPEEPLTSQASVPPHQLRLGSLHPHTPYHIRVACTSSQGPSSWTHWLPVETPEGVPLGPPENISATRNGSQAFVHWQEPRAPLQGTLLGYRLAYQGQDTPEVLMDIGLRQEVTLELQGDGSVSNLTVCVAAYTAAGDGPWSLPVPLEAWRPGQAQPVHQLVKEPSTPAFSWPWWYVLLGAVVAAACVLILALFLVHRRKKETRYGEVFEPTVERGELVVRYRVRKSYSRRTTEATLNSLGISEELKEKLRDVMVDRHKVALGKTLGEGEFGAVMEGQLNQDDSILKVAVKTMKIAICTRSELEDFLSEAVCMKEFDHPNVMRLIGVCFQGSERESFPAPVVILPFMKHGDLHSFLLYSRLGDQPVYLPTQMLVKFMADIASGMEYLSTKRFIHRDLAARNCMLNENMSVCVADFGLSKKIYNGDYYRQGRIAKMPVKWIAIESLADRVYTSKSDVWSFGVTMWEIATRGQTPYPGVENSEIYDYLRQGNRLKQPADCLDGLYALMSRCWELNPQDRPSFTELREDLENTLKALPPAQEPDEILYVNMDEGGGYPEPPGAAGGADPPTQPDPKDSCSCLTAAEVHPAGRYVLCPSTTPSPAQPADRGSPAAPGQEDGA
The data set is described as follows: Binding affinity to AXL in SILAC-labeled human MDA-MB-231 cells lysate by mass spectrometry based kinAffinity assay. Format: subcellular. An outline of the steps: (§1)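 Chemical proteomics: MDA-MB-231 lysate bound to matrix of immobilized broad kinase inhibitors at several densities (BC50), then competed with increasing free compound (CC50); proteins quantified by mass spectrometry, Kd via Cheng-Prusoff. Two competition formats run in parallel to check equilibrium.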

In data set [6] the target is Non-receptor tyrosine-protein kinase TNK1 (Homo sapiens, UniProt Q13470). The data set is described as follows: Binding affinity to TNK1 in SILAC-labeled human MDA-MB-231 cells lysate by mass spectrometry based kinAffinity assay. It counts as subcellular. In short, it runs like this:
(§2)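 MDA-MB-231 lysate applied to KinAffinity matrix of immobilized broadband kinase inhibitors at graded densities to obtain BC50 per target. Competition then run with increasing free compound to give CC50; Kd derived by Cheng-Prusoff. Two competition experiments in parallel to check equilibrium, one with lysate pre-incubated with compound before adding matrix. Quantitation by mass spectrometry.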

Data set [7] has as its target Receptor-interacting serine/threonine-protein kinase 2 (Homo sapiens, UniProt O43353). Nature of the data set: Binding affinity to RIPK2 in SILAC-labeled human MDA-MB-231 cells lysate by mass spectrometry based kinAffinity assay. It counts as subcellular. In short, it runs like this: as §2
The next data set concerns the target Activin receptor type-1 (Homo sapiens, UniProt Q04771). Nature of the data set: Binding affinity to ACVR1 in SILAC-labeled human MDA-MB-231 cells lysate by mass spectrometry based kinAffinity assay. Format: subcellular. An outline of the steps:
as §1

Data set [8] concerns the target Tyrosine-protein kinase ABL2 (Homo sapiens, UniProt P42684). The data set is described as follows: Binding affinity to ABL2 in SILAC-labeled human MDA-MB-231 cells lysate by mass spectrometry based kinAffinity assay. Format: subcellular. An outline of the steps:
as §1

The target in data set [9] is Proto-oncogene tyrosine-protein kinase Src (Homo sapiens, UniProt P12931). The data set is described as follows: Binding affinity to SRC in SILAC-labeled human MDA-MB-231 cells lysate by mass spectrometry based kinAffinity assay. Format: subcellular. In short, it runs like this: as §2
Data set [10] deals with 5'-AMP-activated protein kinase catalytic subunit alpha-1 (Homo sapiens, UniProt Q13131). Nature of the data set: Binding affinity to PRKAA1 in SILAC-labeled human MDA-MB-231 cells lysate by mass spectrometry based kinAffinity assay. Format: subcellular. In short, it runs like this: as §2
The target in data set [11] is Tyrosine-protein kinase Fer (Homo sapiens, UniProt P16591). The data set is described as follows: Binding affinity to FER in SILAC-labeled human MDA-MB-231 cells lysate by mass spectrometry based kinAffinity assay. It counts as subcellular. In short, it runs like this: as §1
Data set [12] deals with 5'-AMP-activated protein kinase subunit beta-2 (Homo sapiens, UniProt O43741). The data set is described as follows: Binding affinity to PRKAB2 in SILAC-labeled human MDA-MB-231 cells lysate by mass spectrometry based kinAffinity assay. It counts as subcellular. In short, it runs like this:
as §2

Another data set deals with TGF-beta receptor type-2 (Homo sapiens, UniProt P37173). Nature of the data set: Binding affinity to TGFBR2 in SILAC-labeled human MDA-MB-231 cells lysate by mass spectrometry based kinAffinity assay. It counts as subcellular. In short, it runs like this: as §2
Chain of TGF-beta receptor type-2 (P37173 whole entry): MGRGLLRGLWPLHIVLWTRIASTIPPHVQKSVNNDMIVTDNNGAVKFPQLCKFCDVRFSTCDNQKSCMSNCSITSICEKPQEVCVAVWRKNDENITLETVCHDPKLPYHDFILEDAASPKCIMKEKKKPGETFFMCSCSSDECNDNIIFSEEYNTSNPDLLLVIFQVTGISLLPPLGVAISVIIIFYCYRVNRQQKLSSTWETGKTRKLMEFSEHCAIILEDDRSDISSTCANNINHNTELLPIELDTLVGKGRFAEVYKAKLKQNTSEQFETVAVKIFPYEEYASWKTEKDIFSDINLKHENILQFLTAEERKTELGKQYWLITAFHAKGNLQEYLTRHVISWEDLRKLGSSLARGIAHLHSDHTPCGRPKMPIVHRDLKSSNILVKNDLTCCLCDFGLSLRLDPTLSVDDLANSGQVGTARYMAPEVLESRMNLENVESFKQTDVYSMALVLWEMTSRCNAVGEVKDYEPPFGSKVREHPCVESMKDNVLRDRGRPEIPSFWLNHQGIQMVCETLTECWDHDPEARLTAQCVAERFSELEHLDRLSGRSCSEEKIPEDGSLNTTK
In data set [13] the target is Mitogen-activated protein kinase kinase kinase kinase 3 (Homo sapiens, UniProt Q8IVH8). Nature of the data set: Binding affinity to MAP4K3 in SILAC-labeled human MDA-MB-231 cells lysate by mass spectrometry based kinAffinity assay. Format: subcellular. In short, it runs like this: as §1
Chain of Mitogen-activated protein kinase kinase kinase kinase 3 (Q8IVH8 whole entry): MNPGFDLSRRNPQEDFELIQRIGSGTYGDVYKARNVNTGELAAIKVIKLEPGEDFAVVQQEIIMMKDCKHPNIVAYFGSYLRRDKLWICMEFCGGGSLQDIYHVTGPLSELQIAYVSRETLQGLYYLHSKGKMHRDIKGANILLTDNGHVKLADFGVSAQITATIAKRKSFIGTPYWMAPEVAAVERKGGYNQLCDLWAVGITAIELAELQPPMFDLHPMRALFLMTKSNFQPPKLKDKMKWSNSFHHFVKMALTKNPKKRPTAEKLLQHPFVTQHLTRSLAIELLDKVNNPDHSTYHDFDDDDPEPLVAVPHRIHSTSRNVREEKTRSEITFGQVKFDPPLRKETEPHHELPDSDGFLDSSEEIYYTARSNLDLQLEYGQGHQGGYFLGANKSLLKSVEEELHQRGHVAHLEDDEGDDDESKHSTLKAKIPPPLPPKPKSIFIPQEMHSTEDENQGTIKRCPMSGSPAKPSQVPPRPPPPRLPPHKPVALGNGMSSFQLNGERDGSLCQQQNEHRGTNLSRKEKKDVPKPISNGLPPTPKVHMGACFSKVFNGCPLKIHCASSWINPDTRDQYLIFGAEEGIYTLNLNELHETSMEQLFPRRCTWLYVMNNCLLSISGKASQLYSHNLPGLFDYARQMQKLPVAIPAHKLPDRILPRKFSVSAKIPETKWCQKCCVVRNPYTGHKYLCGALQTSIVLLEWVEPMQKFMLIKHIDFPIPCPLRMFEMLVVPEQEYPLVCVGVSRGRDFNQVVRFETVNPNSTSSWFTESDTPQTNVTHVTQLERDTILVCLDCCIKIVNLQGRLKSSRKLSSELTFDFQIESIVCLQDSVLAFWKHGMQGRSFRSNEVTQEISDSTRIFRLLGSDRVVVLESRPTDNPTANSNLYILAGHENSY
Data set [14] addresses Cyclin-G-associated kinase (Homo sapiens, UniProt O14976). Nature of the data set: Binding affinity to GAK in SILAC-labeled human MDA-MB-231 cells lysate by mass spectrometry based kinAffinity assay. Format: subcellular. In short, it runs like this: as §1
The target of data set [15] is Ribosomal protein S6 kinase alpha-1 (Homo sapiens, UniProt Q15418). The data set is described as follows: Binding affinity to RPS6KA1 in SILAC-labeled human MDA-MB-231 cells lysate by mass spectrometry based kinAffinity assay. Format: subcellular. An outline of the steps: as §2
Another data set deals with Focal adhesion kinase 1 (Homo sapiens, UniProt Q05397). The data set is described as follows: Binding affinity to FAK in SILAC-labeled human MDA-MB-231 cells lysate by mass spectrometry based kinAffinity assay. It counts as subcellular. An outline of the steps: as §1
Data set [16] deals with Serine/threonine-protein kinase Nek1 (Homo sapiens, UniProt Q96PY6). Nature of the data set: Binding affinity to NEK1 in SILAC-labeled human MDA-MB-231 cells lysate by mass spectrometry based kinAffinity assay. Format: subcellular. An outline of the steps: as §2
Chain of Serine/threonine-protein kinase Nek1 (Q96PY6 whole entry): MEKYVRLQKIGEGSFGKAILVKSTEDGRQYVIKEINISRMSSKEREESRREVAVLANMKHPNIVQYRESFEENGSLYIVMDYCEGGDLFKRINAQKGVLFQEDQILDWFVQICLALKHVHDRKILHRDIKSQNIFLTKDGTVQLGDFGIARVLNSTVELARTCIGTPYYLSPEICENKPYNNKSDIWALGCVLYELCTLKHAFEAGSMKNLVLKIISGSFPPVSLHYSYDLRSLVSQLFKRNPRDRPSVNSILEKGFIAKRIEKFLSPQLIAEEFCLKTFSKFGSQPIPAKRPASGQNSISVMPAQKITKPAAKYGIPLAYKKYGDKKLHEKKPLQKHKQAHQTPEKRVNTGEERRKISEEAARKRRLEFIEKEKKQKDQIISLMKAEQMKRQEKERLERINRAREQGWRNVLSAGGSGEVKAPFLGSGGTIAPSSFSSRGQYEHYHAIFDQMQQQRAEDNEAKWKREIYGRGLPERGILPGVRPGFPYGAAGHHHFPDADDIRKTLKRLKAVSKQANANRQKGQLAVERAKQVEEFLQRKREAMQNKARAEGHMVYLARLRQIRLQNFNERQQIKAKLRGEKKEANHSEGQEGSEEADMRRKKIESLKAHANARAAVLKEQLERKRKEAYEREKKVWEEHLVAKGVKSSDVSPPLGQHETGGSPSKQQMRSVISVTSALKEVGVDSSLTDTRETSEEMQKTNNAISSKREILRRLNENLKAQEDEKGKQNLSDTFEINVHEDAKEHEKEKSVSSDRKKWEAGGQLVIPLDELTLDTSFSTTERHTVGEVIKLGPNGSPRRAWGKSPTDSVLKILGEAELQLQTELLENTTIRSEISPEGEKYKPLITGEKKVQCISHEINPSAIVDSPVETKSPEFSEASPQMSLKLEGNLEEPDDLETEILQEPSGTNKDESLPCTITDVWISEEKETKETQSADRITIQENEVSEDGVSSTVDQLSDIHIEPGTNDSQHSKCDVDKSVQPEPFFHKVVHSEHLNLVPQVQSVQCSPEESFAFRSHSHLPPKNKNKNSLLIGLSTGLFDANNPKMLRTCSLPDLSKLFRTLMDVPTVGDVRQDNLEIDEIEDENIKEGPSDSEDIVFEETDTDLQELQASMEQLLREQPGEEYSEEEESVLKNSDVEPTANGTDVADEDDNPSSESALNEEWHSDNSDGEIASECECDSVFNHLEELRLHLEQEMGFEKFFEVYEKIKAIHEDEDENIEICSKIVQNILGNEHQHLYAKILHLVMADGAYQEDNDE

Chain of Cyclin-G-associated kinase (O14976 whole entry): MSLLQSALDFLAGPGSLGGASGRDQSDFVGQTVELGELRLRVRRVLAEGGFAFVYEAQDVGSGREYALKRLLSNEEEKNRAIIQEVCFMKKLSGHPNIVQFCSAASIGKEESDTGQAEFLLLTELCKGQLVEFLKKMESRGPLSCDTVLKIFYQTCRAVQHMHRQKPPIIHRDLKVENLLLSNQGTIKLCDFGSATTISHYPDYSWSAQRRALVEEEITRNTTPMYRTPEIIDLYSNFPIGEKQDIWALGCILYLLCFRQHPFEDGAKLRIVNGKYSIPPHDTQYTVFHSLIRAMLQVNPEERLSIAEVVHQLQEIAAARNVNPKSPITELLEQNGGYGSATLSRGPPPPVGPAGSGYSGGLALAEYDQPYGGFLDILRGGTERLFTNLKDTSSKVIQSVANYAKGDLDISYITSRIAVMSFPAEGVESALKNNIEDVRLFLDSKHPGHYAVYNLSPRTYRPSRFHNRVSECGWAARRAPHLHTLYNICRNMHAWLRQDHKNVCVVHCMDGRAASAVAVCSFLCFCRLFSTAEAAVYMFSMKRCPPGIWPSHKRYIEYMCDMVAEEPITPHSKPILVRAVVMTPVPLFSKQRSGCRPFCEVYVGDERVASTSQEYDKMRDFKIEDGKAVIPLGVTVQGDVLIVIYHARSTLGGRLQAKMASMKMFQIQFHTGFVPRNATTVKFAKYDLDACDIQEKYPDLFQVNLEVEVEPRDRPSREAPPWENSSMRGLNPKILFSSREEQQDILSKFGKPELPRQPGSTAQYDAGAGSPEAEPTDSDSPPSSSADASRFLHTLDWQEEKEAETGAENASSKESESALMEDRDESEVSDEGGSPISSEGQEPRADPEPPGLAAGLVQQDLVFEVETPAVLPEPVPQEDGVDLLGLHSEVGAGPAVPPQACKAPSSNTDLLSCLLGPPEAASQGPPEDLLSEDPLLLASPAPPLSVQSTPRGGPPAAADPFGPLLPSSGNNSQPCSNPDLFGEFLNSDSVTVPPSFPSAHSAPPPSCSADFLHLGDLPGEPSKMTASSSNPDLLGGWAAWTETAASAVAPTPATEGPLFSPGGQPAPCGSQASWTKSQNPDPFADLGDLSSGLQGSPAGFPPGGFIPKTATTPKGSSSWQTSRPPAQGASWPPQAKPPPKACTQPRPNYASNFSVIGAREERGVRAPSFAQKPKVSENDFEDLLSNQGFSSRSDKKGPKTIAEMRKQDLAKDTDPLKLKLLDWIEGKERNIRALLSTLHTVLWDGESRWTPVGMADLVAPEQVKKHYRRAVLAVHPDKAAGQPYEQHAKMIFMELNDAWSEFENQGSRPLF
Chain of Non-receptor tyrosine-protein kinase TNK1 (Q13470 whole entry): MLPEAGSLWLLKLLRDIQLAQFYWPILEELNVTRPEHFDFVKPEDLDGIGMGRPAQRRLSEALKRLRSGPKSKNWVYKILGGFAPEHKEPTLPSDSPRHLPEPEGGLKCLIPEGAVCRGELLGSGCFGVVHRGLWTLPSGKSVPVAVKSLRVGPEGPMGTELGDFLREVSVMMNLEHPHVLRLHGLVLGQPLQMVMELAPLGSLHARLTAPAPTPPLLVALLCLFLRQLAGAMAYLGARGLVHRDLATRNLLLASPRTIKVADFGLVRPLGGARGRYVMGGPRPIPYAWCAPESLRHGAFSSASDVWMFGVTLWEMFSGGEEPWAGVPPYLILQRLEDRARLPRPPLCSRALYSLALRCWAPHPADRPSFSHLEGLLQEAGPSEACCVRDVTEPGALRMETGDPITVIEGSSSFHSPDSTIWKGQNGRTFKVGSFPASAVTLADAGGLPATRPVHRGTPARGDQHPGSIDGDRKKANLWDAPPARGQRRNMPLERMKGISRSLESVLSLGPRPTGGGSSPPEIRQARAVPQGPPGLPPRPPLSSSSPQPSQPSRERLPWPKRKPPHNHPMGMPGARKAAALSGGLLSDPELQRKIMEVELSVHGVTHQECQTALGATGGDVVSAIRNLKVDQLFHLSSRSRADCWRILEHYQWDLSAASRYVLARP
Chain of 5'-AMP-activated protein kinase subunit beta-2 (O43741 whole entry): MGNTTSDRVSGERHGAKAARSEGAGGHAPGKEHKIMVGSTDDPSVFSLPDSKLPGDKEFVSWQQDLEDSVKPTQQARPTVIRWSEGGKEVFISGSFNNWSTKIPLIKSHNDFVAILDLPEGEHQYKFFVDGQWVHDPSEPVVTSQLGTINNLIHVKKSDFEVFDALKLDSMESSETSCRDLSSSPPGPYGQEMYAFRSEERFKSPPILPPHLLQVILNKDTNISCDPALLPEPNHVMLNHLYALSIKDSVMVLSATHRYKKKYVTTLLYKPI

As for `COc1cc2c(Oc3ccc(NS(=O)(=O)c4cc(F)ccc4F)cc3F)ccnc2cc1OCCCN1CCCC(C)C1` (stereo not drawn), the Papp B→A at 2 h, 10 µM in [1] worked out at 14.6 ×10⁻⁶ cm/s. Also, the microsomal CLint at 5 µM in data set [2] was determined as 19.1 µL/min/mg. The compound also showed a clearance in data set [3] of 11.7 mL/min/kg. In addition, the half-life in data set [4] was 8.5 h.
Consider `COc1cc2c(Oc3ccc(NS(=O)(=O)c4c(F)cccc4F)cc3F)ccnc2cc1OCCCN1CCN(C)CC1`, for which the “Kd(free)” value in data set [5] is 6 nM; in data set [6], 14 nM; in data set [7], 17 nM; on Activin receptor type-1, more than 70 nM; in [8], 16 nM; in data set [9], 96 nM. Besides, the “Kd(free)” value turned out to be 786 nM in data set [10]; 304 nM in data set [11]; 1907 nM in [12]; 7385 nM at TGF-beta receptor type-2; 1367 nM in [13]; 4166 nM in data set [14]. Besides, the results for the “Kd(free)” value (in [15]; on Focal adhesion kinase 1; in data set [16]) were 5474 nM, 2212 nM and 5043 nM, respectively.
Take `COc1cc2c(Oc3ccc(NS(=O)(=O)c4cc(F)ccc4F)cc3F)ccnc2cc1OCCCN1CCN(C)CC1`: the “Kd(free)” value turned out to be 15 nM in [5]; 24 nM in [6]; 43 nM in data set [7]; 52 nM at Activin receptor type-1; 71 nM in [8]; 254 nM in [9]. The “Kd(free)” value in [10] was 616 nM; in data set [11] it was 679 nM; in data set [12] it was 969 nM; at TGF-beta receptor type-2, 1860 nM; in [13], 2080 nM; in data set [14] it was 2448 nM. The figures for the “Kd(free)” value (in data set [15]; at Focal adhesion kinase 1; in [16]) were 3152 nM, 4445 nM and 5146 nM, respectively. The Papp B→A at 2 h, 10 µM in data set [1] came to 17 ×10⁻⁶ cm/s. Further, in data set [2], the microsomal CLint at 5 µM was found to be 143 µL/min/mg. Moreover, the clearance in data set [3] is 6.67 mL/min/kg. For the same compound, the half-life in data set [4] is 18.7 h.
